Consider twelve molecules from ChEMBL document CHEMBL1128366, “Hypoxia-selective agents derived from quinoxaline 1,4-di-N-oxides” (J Med Chem, 1995).

One data set deals with V79. The data set is described as follows: The compound was tested for potency by measuring the concentration (umolar) that gives 1% clonogenic cell survival in hypoxia. Format: functional, Cricetulus griseus. The method in brief:
(§1)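 V-79 Chinese hamster lung fibroblasts in stirred suspension (2 × 10⁴ cells/mL, EMEM + 10% FBS, 10 mM HEPES), gassed for air or hypoxia; drug in DMSO added 30 min after gassing began, two flasks per dose, 2 h exposure. Cells cloned 7 days at 37 °C, crystal violet stain, colonies >64 cells counted; survival = PE treated/PE control. Dose-response curves from ≥3 experiments.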

Data set [1] in a line: Hypoxia cytotoxicity ratio (dose in air / hypoxia giving 99% of cell killing). The method in brief:
as §1

With `N#Cc1c(N)[n+]([O-])c2cc(C(F)(F)F)ccc2[n+]1[O-]`, in the data set on V79, the Potency stood at 7 µM. For the same molecule, the Selectivity in data set [1] is on record as 75.

Turning to `N#Cc1c(N)[n+]([O-])c2cc(Cl)ccc2[n+]1[O-]`, in the data set with V79, the Potency stood at 9 µM. Also, the Selectivity in data set [1] is on record as 150.

In the data set on V79, `N#Cc1c(N)[n+]([O-])c2cc(F)c(F)cc2[n+]1[O-]` came in with a Potency of 1 µM. The Selectivity in data set [1] is below 10.

`N#Cc1c(N)[n+]([O-])c2cc(-c3ccc([N+](=O)[O-])cc3)ccc2[n+]1[O-]` returned a Potency in the data set on V79 of 4 µM. Besides, the Selectivity in data set [1] was 15.

The molecule `N#Cc1c(N)[n+]([O-])c2ccccc2[n+]1[O-]` registered a Potency in the data set on V79 of 30 µM. In data set [1], the Selectivity is 80.

`N#Cc1c(N)[n+]([O-])c2cc(Cl)c(F)cc2[n+]1[O-]`: in the data set on V79, the Potency was 2 µM. The Selectivity in data set [1] is 10.

In turn, `N#Cc1c(N)[n+]([O-])c2cc(F)ccc2[n+]1[O-]` returned a Potency in the data set on V79 of 15 µM. Moreover, in data set [1], the Selectivity is on record as 100.

`COc1cc2c(cc1Cl)[n+]([O-])c(C#N)c(N)[n+]2[O-]` yielded a Potency in the data set with V79 of 10 µM. Also, the Selectivity in data set [1] is given as below 10.

In the case of `N#Cc1ccc2c(c1)[n+]([O-])c(N)c(C#N)[n+]2[O-]`, in the data set on V79, the Potency came to 11 µM. Further, the Selectivity in data set [1] was determined as 50.

Molecule `COc1ccc2c(c1)[n+]([O-])c(N)c(C#N)[n+]2[O-]` returned a Potency in the data set on V79 of 30 µM. Also, in data set [1], the Selectivity is on record as above 10.

For the molecule `N#Cc1c(N)[n+]([O-])c2cc(Cl)c(Cl)cc2[n+]1[O-]`, the Potency in the data set on V79 was found to be 1 µM. Further, the Selectivity in data set [1] worked out at 80.

In the data set on V79, `Nc1n[n+]([O-])c2ccccc2[n+]1[O-]` [TIRAPAZAMINE] came in with a Potency of 30 µM. The Selectivity in data set [1] is 75.
